Screens deposited in PubChem BioAssay by Broad Institute.
Casp6 inh: blocks human caspase-6 cleavage activity; inhibition, % at 12.5 µM; 0.53% of 350,000 active; AID 686996; purified caspase-6, Z-VEID-R110 cleavage fluorescence;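 active = mean inhibition across replicates at least about 35%, with every replicate also reaching that limit, limit read from the data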;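 note: 0% = median of neutral control wells and 100% = no fluorescence left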
Target sequence (P55212 24-179 limits assumed): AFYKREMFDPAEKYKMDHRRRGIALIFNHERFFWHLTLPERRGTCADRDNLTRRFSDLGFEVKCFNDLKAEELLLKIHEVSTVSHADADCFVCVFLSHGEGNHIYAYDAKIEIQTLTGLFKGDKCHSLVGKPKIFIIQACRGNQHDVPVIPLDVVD
Target sequence (P55212 194-293 limits assumed): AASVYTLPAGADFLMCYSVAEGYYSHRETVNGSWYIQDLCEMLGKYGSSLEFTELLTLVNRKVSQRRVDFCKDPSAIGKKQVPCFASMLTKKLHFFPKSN
DENV2 CPE: inhibitors of DENV2 cytopathic effect. DENV2-infected cells, cytopathic effect rescue, plate reader. CPE inhibition, % at 9.99 µM. 1.7% of 350,000 active; in the data active = CPE inhibition above about 20%, passing the limit was not always enough; tested in BHK-21 cells;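 note: 0% = median of neutral control wells and 100% = median of positive control wells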
FN deposition inh: fibronectin deposition inhibition. AH1F fibroblasts, Alexa488-fibronectin deposition fluorescence, overnight. 0.086% of 350,000 active. inhibition, % at 12.6 µM;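 active = mean inhibition across replicates of 30% or more, regardless of how many single replicates reach that level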;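 note: positive control wells lacked labelled fibronectin entirely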
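Schedule: 1 h cell adhesion before compound, then overnight fibronectin incubation; test system: AH1F fibroblast monolayer depositing Alexa488-labelled fibronectin into matrix; quantity: 10000 AH1F cells per well; probe or stimulus: fluorescent fibronectin at 24 nM final; signal: fluorescence, ex 485 nm, em 525 nm; evaluation: percent inhibition as loss of matrix-bound fibronectin fluorescence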
XiGFP reactiv: activators of X-chromosome reactivation in mouse fibroblasts; 0.055% of 360,000 active; XiGFP mouse fibroblasts, % GFP-positive cells imaging, 3 d; cells co-treated with 5-aza-dC sensitizer; scaled so ellipticine positive control = 100%; activation, % at 7.58 µM;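 active = mean normalized replicate activation at least 10% and every replicate at or above 10%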;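 note: 0% = median of on-plate neutral control wells and 100% = ellipticine 6 µM median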
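Material: XiGFP fibroblasts, SV40-immortalized; Buffer or medium: DMEM containing 5-aza-dC; Compound dosing: single point; Times: 3 days compound exposure.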
CaV13 ICDI inh: Disruptors of the CACNA1D IQ motif to Ca2+-dependent inactivation inhibitor domain association, primary screening, Förster resonance energy transfer in intact living …; HEK cells, CFP/YFP FRET ICDI-IQ, plate reader, 10 min; percent FRET-ratio fall versus neutral wells; inhibition, % at 12.3 µM; 0.098% of 340,000 active;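 active = mean replicate inhibition of at least 30% and at least 1% of replicates passing that level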;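 note: 0% = median of the neutral control wells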
Numbers without * were called inactive; ! = repeats disagree. Most compounds without a hit are left out; they make up all but 2% or so of the library.

C=CCOc1cccn2c(N(C=O)Cc3ccccc3)c(CC)nc12 was read as Casp6 inh 36.8*, DENV2 CPE -10.4, XiGFP reactiv 0.1 and CaV13 ICDI inh -6.2.
For COc1ccc2c3c([nH]c2c1)[C@@H](CO)N(C(=O)NC(C)C)CC31CCN(Cc2ccc(F)cc2)CC1 the results were Casp6 inh 3.7, DENV2 CPE 13.2 and XiGFP reactiv 0.0.
CC(/C=C/c1ccco1)=N/NC(=O)c1ccccc1Cl was read as FN deposition inh 6.7 and CaV13 ICDI inh -5.8.
`Cc1ccc(S(=O)(=O)N(C)C[C@H]2Oc3ccc(NS(=O)(=O)c4ccc(F)cc4)cc3C(=O)N([C@H](C)CO)C[C@@H]2C)cc1` gave DENV2 CPE 81.8* and XiGFP reactiv 0.1.
COc1ccc2c3c([nH]c2c1)[C@H](CO)N(C(=O)c1ccncc1)CC31CN(Cc2cccnc2)C1 was read as XiGFP reactiv 0.2.
Screening O=C(C1CCCC1)N1CC(=O)N2[C@@H](CO)[C@H](c3ccc(Br)cc3)[C@@H]2C1 returned Casp6 inh 1.8, DENV2 CPE -4.4, FN deposition inh -10.0 and XiGFP reactiv 0.2.
`O=C(C[C@@H]1C=C[C@@H](NC(=O)Cc2ccccn2)[C@H](CO)O1)NCCCN1CCOCC1` gave Casp6 inh -1.2, DENV2 CPE 38.1*, FN deposition inh 9.8 and XiGFP reactiv -0.2.
Screening CC(C)Cn1c(=O)c2ccccc2n2c(CCC(=O)O)nnc12 returned Casp6 inh -2.5, DENV2 CPE 70.2*, FN deposition inh -4.8, XiGFP reactiv 0.3 and CaV13 ICDI inh -2.9.
For C[C@@H]1CCCCO[C@H](CN(C)C(=O)CCCN(C)C)[C@@H](C)CN([C@H](C)CO)C(=O)c2cc(NC(=O)Nc3ccc(F)cc3)ccc2O1 the results were Casp6 inh -1.6, DENV2 CPE 37.1* and XiGFP reactiv -0.4.
Screening O=C(C[C@@H]1CC[C@@H](NS(=O)(=O)c2ccc(F)cc2)[C@H](CO)O1)NCc1ccccc1F returned Casp6 inh 0.5, DENV2 CPE 5.5, FN deposition inh -5.9 and XiGFP reactiv -0.1.
`CCOc1cc(/C=C(\C(=O)O)c2ccc(S(=O)(=O)N3CCCC3)s2)ccc1OC` gave Casp6 inh 1.6, DENV2 CPE -4.4, XiGFP reactiv 0.1 and CaV13 ICDI inh -5.9.
For CC(=O)N(C)C[C@@H]1Oc2cc(C#Cc3ccncc3)ccc2S(=O)(=O)N([C@@H](C)CO)C[C@@H]1C the results were Casp6 inh -3.4, DENV2 CPE -11.3, FN deposition inh 0.5 and XiGFP reactiv 0.2.
For CC(C)(C)OC(=O)N[C@@H](CC(=O)OCc1ccccc1)C(=O)O the results were Casp6 inh 2.7, DENV2 CPE -4.4, FN deposition inh -3.7, XiGFP reactiv 0.0 and CaV13 ICDI inh -3.9.
`CC(C)CC#Cc1cnc2c(c1)C(=O)N([C@@H](C)CO)C[C@H](C)[C@@H](CN(C)Cc1ccc(C(=O)O)cc1)O2` gave Casp6 inh 2.7, DENV2 CPE -0.9 and XiGFP reactiv 0.0.
C[C@@H]1CN([C@H](C)CO)C(=O)Cc2cc(NC(=O)Nc3cccc4ccccc34)ccc2O[C@@H]1CN(C)C(=O)NC1CCCCC1 was read as Casp6 inh 4.9 and DENV2 CPE 22.0*.
C[C@@H]1CCCCO[C@@H](CN(C)S(=O)(=O)c2ccc(F)cc2)[C@H](C)CN([C@@H](C)CO)C(=O)c2cc(NC(=O)CCCN(C)C)ccc2O1 was read as Casp6 inh 2.3, DENV2 CPE 21.3*, FN deposition inh 0.5 and XiGFP reactiv 0.2.
